Compound activity (PubChem)
KCNK9 block: KCNK9 potassium channel inhibitors, primary screen, HEK293 cells, thallium flux; Potassium channel subfamily K member 9 (Homo sapiens), Q9NPC2; FluxOR thallium flux fluorescence; active compounds read low; B-score at 10 µM; 310,000 compounds, 1.2% hits;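 active = ratio B-score over 3 SD below the library mean, with starting fluorescence within 5 SD of its mean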;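 note: negative B-score means less thallium flux so channel inhibition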
KCNQ1 block: inhibitors of human KCNQ1 channel, primary screen, cell-based, thallium flux, high-throughput. AID 2642, 2010. 310,000 compounds, 1.3% hits. B-score at 10 µM. CHO-K1 KCNQ1, FluxOR thallium flux fluorescence; active compounds read high. Potassium voltage-gated channel subfamily KQT member 1 (Homo sapiens), P51787;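 active = compounds whose thallium flux B-score, printed positive for inhibition, exceeds three library SD while starting fluorescence stays within three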;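 note: channel opened by potassium depolarization with thallium stimulus after 20 min compound exposure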
Cl transport mod: KCC2 cotransporter modulators, thallium flux, primary screen, cell-based, HEK293 KCC2, FluoZin-2 fluorescence, MLSMR | 190,000 compounds, 2.2% hits | KCC2 cells, thallium flux FluoZin-2 fluorescence | B-score of Tl+ flux slope (higher = more flux/activation; lower = inhibition) at 10 µM | Solute carrier family 12 member 5 (Homo sapiens), Q9H2X9;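 active = thallium flux slope and its plate-corrected score both differing from the plate sample mean at a set confidence after two filtering rounds, in either direction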;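 note: slope of fluorescence scaled to starting intensity during 10 to 20 s after thallium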
KCNQ1 pot: potentiators or activators of KCNQ1 channel, primary screen, cell-based, thallium flux, high-throughput | AID 2648, 2010 | 310,000 compounds, 0.35% hits | B-score at 10 µM | CHO-K1 KCNQ1, thallium flux FluxOR fluorescence; active compounds read high;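 active = fluorescence ratio B-score, a plate-corrected score, at least three library SD, with initial intensity B-score within 5 SD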
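Assay system: stable KCNQ1 CHO-K1 line; medium: assay buffer, equal DMSO in all wells; timing: 90 min dye loading and 20 min compound exposure, both at room temperature; technique: kinetic FluxOR thallium fluorescence, 10-s 1-Hz baseline, 110-s post-stimulus read; read-out basis: B score of baseline-normalized fluorescence ratio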
hERG rescue: hERG rescue from dofetilide block, primary screen, cell-based, CHO-hERG, FluxOR thallium flux, dofetilide IC70; Voltage-gated inwardly rectifying potassium channel KCNH2 (Homo sapiens), Q12809; dofetilide IC70 present; activation (rescue from dofetilide block), less the hit threshold, % at 10 µM; 310,000 compounds, 0.51% hits;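 active = activation above the mean of controls blocked by dofetilide plus 5 SD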;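 note: thallium influx through hERG after potassium depolarization seen as dye fluorescence rise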
KCNK3 inh: human KCNK3 channel inhibitors, primary screen, CHO cells, FluxOR thallium flux, B-score; FluxOR fluorescence; active compounds read low; B-score at 10 µM; 340,000 compounds, 0.84% hits; AID 602410, 2012;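 active = B-score under library mean minus 4 SD, starting fluorescence ratio at most library mean plus 5 SD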;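 note: more negative B-score means stronger inhibition of thallium flux through KCNK3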
KCC2 secondary: KCC2 modulators in sodium-free buffer, confirmation, cell-based, HEK293 KCC2, thallium flux, secondary assay; shares compounds with Cl transport mod; FluoZin2 fluorescence; active compounds read high; normalised thallium flux (F/F0 slope) at 10 µM; 3,700 compounds, 15% hits; AID 1713, 2009;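 active = thallium flux slope above the same plate's solvent-only control mean plus 3 SD; inconclusive = the two replicate wells disagree; inactive = no significant difference from solvent-only control wells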
KCC2 bumet counter: thallium flux persisting under bumetanide in KCC2 cells, confirmation, counter-screen for KCC2 modulator project, cell-based, HEK293 KCC2, FluoZin2, secondary assay 3; shares compounds with Cl transport mod; HEK293-KCC2 + bumetanide/ouabain; active compounds read high; normalized thallium flux at 10 µM; 3,700 compounds, 49% hits;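 active = thallium entry rate above the same plate's blocked-transporter control wells by more than 3 SD; inconclusive = the two repeat wells disagree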;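 note: raw slope of fluorescence over initial fluorescence between 10 and 20 s after thallium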
KCC2 secondary2: KCC2 modulators without ouabain present, confirmation, cell-based, HEK293 KCC2, thallium flux, FluoZin2, secondary assay 2. shares compounds with Cl transport mod. thallium flux FluoZin2 fluorescence; actives lie on both sides; F/F0 rise rate, 10–20 s post-thallium. normalized thallium flux at 10 µM. 3,700 compounds, 23% hits;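 active = thallium flux slope more than 3 SD above or below the plate's solvent-only control mean, mostly below; inconclusive = the two repeat wells disagreed; inactive = no significant shift from solvent-only controls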;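 note: raw slope with 0.1% DMSO as baseline and bumetanide as block control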
HEK counter1: thallium flux modulation in parental HEK cells, confirmation, counter-screen for KCC2 modulator project, cell-based, counterscreen 1. shares compounds with Cl transport mod. HEK293 parental cells, thallium flux FluoZin2, ouabain; baseline-ratio fluorescence slope, 10–20 s after thallium. thallium flux rate (normalised fluorescence) at 10 µM. 3,700 compounds, 46% hits;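 active = thallium flux rate significantly above the same plate's solvent-only control wells, beyond their mean plus 3 SD; inconclusive = the two replicate wells gave conflicting results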
KCC2 ouabain: KCC2 inhibitors and activators, ouabain retest, confirmation, HEK-KCC2 cells; shares compounds with Cl transport mod; HEK293-KCC2, thallium flux FluoZin2 fluorescence; bidirectional: low = inhibitor, high = activator; raw Tl+ flux slope (below DMSO = inhibition, above = activation) at 10 µM; 3,700 compounds, 48% hits; AID 1717, 2009;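 active = thallium flux slope beyond 3 SD from same-plate DMSO control mean in most replicates, usually higher, sometimes lower; inconclusive = repeat tests gave conflicting results; inactive = no significant difference from controls in most replicates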;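 note: slope of initial-normalized fluorescence between seconds 10 and 20 after thallium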
HEK293 Tl flux2: native HEK Tl+ uptake effects, second counter-screen – HEK cells, counterscreen 2, counter-screen for KCC2 modulator project, confirmation | shares compounds with Cl transport mod | 3,700 compounds, 33% hits | HEK293 parental, thallium flux FluoZin-2 fluorescence slope | thallium flux slope at 10 µM | AID 1718, 2009;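 active = thallium flux slope above the same plate's solvent-control mean plus 3 SD in both duplicate wells; inconclusive = duplicate wells that disagreed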;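 note: run without ouabain in cells lacking the KCC2 cotransporter; slope of fluorescence scaled to its starting value between 10 and 20 s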
KCNQ1 inh valid: KCNQ1 potassium channel inhibitors, confirmation, cell-based, Tl flux, duplicate; inhibition, % at 10 µM; shares compounds with KCNQ1 block; KCNQ1 cell line, FluxOR thallium flux fluorescence; AID 588353, 2011; 1,600 compounds, 93% hits;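 active = primary screen active, with duplicate mean exceeding buffer control mean plus 3 SD of buffer wells, cut at about 28% in these data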;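 note: 0% = buffer control ratio and 100% = XE991 inhibitor control ratio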
CHO KCNQ1 ctr: thallium flux effects in parental CHO cells, counter-screen for KCNQ1 inhibitor project, cell-based, Tl flux. shares compounds with KCNQ1 block. parental CHO-K1, FluxOR thallium flux fluorescence ratio; active compounds read low; zero means no signal rise above baseline. fluorescence ratio (Tl flux) at 10 µM. 1,600 compounds, 21% hits. AID 588366, 2011;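 active = mean of duplicate thallium-flux fluorescence ratios in parental host cells more than 5 SD below the buffer control mean, cut at about 0.38 in these data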;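 note: ratio is peak minus minimum fluorescence divided by baseline fluorescence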
KCNQ2 spec: KCNQ2 channel inhibition, selectivity assay for KCNQ1 inhibitor project, cell-based. shares compounds with KCNQ1 block. KCNQ2 cells, FluxOR thallium flux fluorescence. inhibition, % at 10 µM. 1,600 compounds, 71% hits. AID 651746, 2012;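 active = mean percent inhibition of the KCNQ2 thallium signal more than 5 SD above the buffer-only control wells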;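 note: KCNQ2 expressed in CHO cells; 0% = buffer control wells and 100% = XE-991 inhibitor control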
KCNQ1-KCNE1 inh: KCNQ1/KCNE1 channel inhibition, selectivity assay for KCNQ1 inhibitor project, CHO-K1 cells, thallium flux, FluxOR | FluxOR thallium flux fluorescence | AID 652147, 2013 | shares compounds with KCNQ1 block | 1,600 compounds, 77% hits | inhibition, % at 10 µM;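 active = mean percent inhibition of duplicate wells above the buffer-only control mean plus 3 SD of those controls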;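 note: 0% = buffer only wells and 100% = XE-991 inhibitor control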
KCNK9 inh conf: KCNK9 potassium channel inhibitors, confirmation, HEK293 cells, thallium flux, duplicate; shares compounds with KCNK9 block; FluxOR thallium flux fluorescence; inhibition, % at 10 µM; 4,900 compounds, 43% hits; AID 492992, 2010;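 active = thallium signal inhibited by more than 5 SD of the compound-free buffer control wells, on both duplicate plates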;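 note: 0% = assay buffer control wells without compound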
Kir21 sel: mouse Kir2.1 channel inhibition, confirmation, selectivity assay for KCNK9 modulator project, cell-based, HEK293, thallium flux; inhibition, % at 10 µM; Kir2.1 cells, FluxOR thallium flux fluorescence; 4,900 compounds, 4% hits; shares compounds with KCNK9 block; AID 492993, 2010;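 active = thallium signal drop more than 5 SD beyond the mean of the no-compound control wells, seen in both duplicate plates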;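 note: signal is fluorescence rise after thallium addition divided by baseline fluorescence; plate controls were assay buffer only for no effect and full block by chlorpromazine control for full effect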
HEK293 Tl ctr: thallium flux in non-induced HEK293 cells, confirmation, counter-screen for KCNK9 inhibitor project, cell-based, second counter screen, non-induced KCNK9-HEK293 | shares compounds with KCNK9 block | FluxOR thallium flux | inhibition, % at 10 µM | 4,900 compounds, 40% hits | AID 492997, 2010;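 active = thallium signal drop beyond 5 SD of the untreated control mean, on both duplicate plates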;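 note: plate controls were buffer only IC0 wells for no effect and SID17386958 at its maximal inhibitory level for full effect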
An asterisk follows results filed as active. Only some compounds are listed: those with a hit (about 4.1% of all), similar ones and a draw of the others.

Screening CCn1ncc(CN2CCCC(C(=O)c3cccc(OC(C)C)c3)C2)c1C (stereo not drawn) returned KCNK9 block inactive, KCNQ1 block inactive, KCNQ1 pot inactive, hERG rescue -8.5, KCNK3 inh inactive, KCNK9 inh conf inactive, Kir21 sel inactive and HEK293 Tl ctr inactive.
For CC(C)CCNC(=O)[C@H](CSCc1ccccc1)N1Cc2ccccc2C1=O the results were KCNK9 block inactive, KCNQ1 block inactive, Cl transport mod -4.21*, KCNQ1 pot inactive, hERG rescue -8.7, KCNK3 inh inactive, KCC2 secondary 0.00583*, KCC2 bumet counter 0.00455, KCC2 secondary2 inconclusive, HEK counter1 inconclusive, KCC2 ouabain 0.0143*, HEK293 Tl flux2 0.00933, KCNK9 inh conf inactive, Kir21 sel inactive and HEK293 Tl ctr inactive.
Nc1c(C(=O)c2ccccc2)sc2nsc(SCCN3CCCC3)c12 was read as KCNK9 block inactive, KCNQ1 block 8*, Cl transport mod 4.19*, KCNQ1 pot inactive, hERG rescue -26.4, KCNK3 inh inactive, KCC2 secondary 0.00598*, KCC2 bumet counter 0.00716, KCC2 secondary2 0.0295, HEK counter1 0.00741, KCC2 ouabain 0.0143*, HEK293 Tl flux2 0.0104, KCNQ1 inh valid 107.5*, CHO KCNQ1 ctr 0.208*, KCNQ2 spec inactive, KCNQ1-KCNE1 inh 143.5%*, KCNK9 inh conf 45.0%*, Kir21 sel 35.5%* and HEK293 Tl ctr 73.0%*.
`Oc1c(C(Nc2nccs2)c2ccc(C(F)(F)F)cc2)ccc2cccnc12` (stereo not drawn) gave KCNK9 block inactive, KCNQ1 block inactive, Cl transport mod 2.4, KCNQ1 pot inactive, hERG rescue -15.3, KCNK3 inh inactive, KCNK9 inh conf inactive, Kir21 sel inactive and HEK293 Tl ctr inactive.
For Cc1ccc(Cl)c(OCCCCN(C)Cc2ccccc2)c1 the results were KCNK9 block inactive, KCNQ1 block inactive, Cl transport mod 0.461, KCNQ1 pot inactive, hERG rescue -9.2 and KCNK3 inh inactive.
